The source made the active and inactive calls. The calls are words filed in the database; no cut-off is given here.
Columns and labels:
Histamine H2 receptor [1] = target: T1, Histamine H2 receptor (Homo sapiens, UniProt P25021); assay: Antagonist activity at human histamine H2 receptor expressed in Sf9 cells coexpressing GsalphaS protein by steady-state GTPase assay; assay type: functional
Method in brief: (§1)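 Antagonist-mode steady-state GTPase assay in Sf9 membranes: H1R coexpressed with RGS4; H2R as GsαS fusion; H3R coexpressed with Giα2/Gβ1γ2/RGS4; H4R as RGS19 fusion with Giα2/Gβ1γ2. […] MgCl2: H1R/H2R 1.0 mM, H3R/H4R 5.0 mM; H4R plus 100 mM NaCl. [γ-32P]GTP hydrolysis measured over 20 min at 25 °C. pKB from nonlinear sigmoidal fits; duplicate runs.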

Histamine H1 receptor [2] = target: T2, Histamine H1 receptor (Homo sapiens, UniProt P35367); assay: Antagonist activity at human histamine H1 receptor expressed in Sf9 cells coexpressing RGS4 by steady-state GTPase assay; assay type: functional; method in brief: as §1
T2 sequence (P35367 whole entry): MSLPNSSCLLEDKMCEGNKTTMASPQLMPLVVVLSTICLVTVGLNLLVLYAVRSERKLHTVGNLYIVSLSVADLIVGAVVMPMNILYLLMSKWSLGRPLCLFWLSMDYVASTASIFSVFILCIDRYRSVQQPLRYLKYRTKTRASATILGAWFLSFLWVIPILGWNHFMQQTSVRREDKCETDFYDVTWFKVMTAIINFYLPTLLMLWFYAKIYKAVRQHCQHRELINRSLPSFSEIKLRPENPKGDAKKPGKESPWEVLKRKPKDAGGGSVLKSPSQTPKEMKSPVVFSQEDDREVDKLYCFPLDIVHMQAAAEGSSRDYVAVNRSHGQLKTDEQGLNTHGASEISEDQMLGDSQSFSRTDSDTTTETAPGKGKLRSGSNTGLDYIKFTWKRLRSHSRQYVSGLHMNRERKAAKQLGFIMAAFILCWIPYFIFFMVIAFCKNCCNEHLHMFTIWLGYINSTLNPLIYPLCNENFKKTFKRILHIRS

Histamine H4 receptor [3] = target: T3, Histamine H4 receptor (Homo sapiens, UniProt Q9H3N8); assay: Antagonist activity at human histamine H4 receptor expressed in Sf9 cells coexpressing RGS19 protein by steady-state GTPase assay; assay type: functional; method in brief: as §1
T3 sequence (Q9H3N8 whole entry): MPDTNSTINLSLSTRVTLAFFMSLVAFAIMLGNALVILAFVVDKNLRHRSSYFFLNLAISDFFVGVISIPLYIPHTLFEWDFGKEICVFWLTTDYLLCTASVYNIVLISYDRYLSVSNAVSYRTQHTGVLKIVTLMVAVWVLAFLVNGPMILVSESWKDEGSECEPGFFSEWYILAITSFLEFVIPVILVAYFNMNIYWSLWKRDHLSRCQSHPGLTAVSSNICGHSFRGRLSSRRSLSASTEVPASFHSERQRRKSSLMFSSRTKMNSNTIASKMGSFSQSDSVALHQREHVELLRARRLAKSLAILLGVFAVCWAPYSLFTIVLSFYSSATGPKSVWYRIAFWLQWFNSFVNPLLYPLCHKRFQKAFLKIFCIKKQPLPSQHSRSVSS

Histamine H3 receptor [4] = target: T4, Histamine H3 receptor (Homo sapiens, UniProt Q9Y5N1); assay: Antagonist activity at human histamine H3 receptor expressed in Sf9 cells coexpressing Gialpha-2-Gbeta-1-gamma-2 and RGS4 proteins protein by steady-state GTPase assay; assay type: functional; method in brief: as §1
T4 sequence (Q9Y5N1 whole entry): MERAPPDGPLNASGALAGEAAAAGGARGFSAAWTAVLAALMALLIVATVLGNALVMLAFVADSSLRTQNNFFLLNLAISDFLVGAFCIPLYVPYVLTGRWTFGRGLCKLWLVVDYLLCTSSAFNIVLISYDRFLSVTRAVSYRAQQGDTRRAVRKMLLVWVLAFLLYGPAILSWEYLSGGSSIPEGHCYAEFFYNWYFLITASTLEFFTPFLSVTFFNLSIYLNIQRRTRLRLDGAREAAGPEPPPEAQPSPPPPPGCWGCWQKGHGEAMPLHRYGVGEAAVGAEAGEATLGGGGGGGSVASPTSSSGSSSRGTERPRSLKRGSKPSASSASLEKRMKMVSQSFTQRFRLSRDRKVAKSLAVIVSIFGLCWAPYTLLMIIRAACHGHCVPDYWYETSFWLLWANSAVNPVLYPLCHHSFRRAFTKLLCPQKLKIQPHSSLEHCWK

Histamine H2 receptor [5] = target: T1, Histamine H2 receptor; assay: Agonist activity at human histamine H2 receptor expressed in Sf9 cells coexpressing GsalphaS protein by steady-state GTPase assay; assay type: functional
Method in brief: (§2)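 Sf9 membranes (10-20 μg protein/tube), washed and resuspended in 10 mM Tris-HCl pH 7.4. H2R as hH2R-GsαS fusion; H3R coexpressed with Giα2, Gβ1γ2, RGS4; H4R as hH4R-RGS19 fusion with Giα2, Gβ1γ2. Buffer: 50 mM Tris/HCl pH 7.4, MgCl2 (H2R 1.0 mM; H3R/H4R 5.0 mM), 100 μM EDTA, 100 μM ATP, 100 nM GTP, 100 μM AppNHp, creatine phosphate/kinase, 0.2% BSA; H4R plus 100 mM NaCl.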

Histamine H4 receptor [6] = target: T3, Histamine H4 receptor; assay: Agonist activity at human histamine H4 receptor expressed in Sf9 cells coexpressing RGS19 protein by steady-state GTPase assay; assay type: functional; method in brief: as §2
Homo sapiens [7] = species: Homo sapiens; assay: Selectivity for human histamine H4 receptor over human histamine H1 receptor by radioligand displacement assay
Histamine H1 receptor [8] = target: T2, Histamine H1 receptor; assay: Displacement of [3H]mepyramine from human histamine H1 receptor expressed in Sf9 cells
Method in brief: (§3)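 Competition binding on Sf9 membranes in 12.5 mM MgCl2, 1 mM EDTA, 75 mM Tris/HCl pH 7.4. Protein per tube: 50 μg (H1R, H3R), 120 μg (H4R), 250 μg (H2R). […] 60 min at 25 °C with shaking; PEI-treated GF/C filtration, cold washes, scintillation counting; one-site fits, duplicates.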

Histamine H2 receptor [9] = target: T1, Histamine H2 receptor; assay: Displacement of [3H]tiotidine from human histamine H2 receptor expressed in Sf9 cells; method in brief: as §3
Homo sapiens [10] = species: Homo sapiens; assay: Selectivity for human histamine H4 receptor over human histamine H3 receptor by steady-state GTPase assay
Homo sapiens [11] = species: Homo sapiens; assay: Selectivity for human histamine H4 receptor over human histamine H2 receptor by radioligand displacement assay
Histamine H4 receptor [12] = target: T3, Histamine H4 receptor; assay: Displacement of [3H]histamine from human histamine H4 receptor expressed in Sf9 cells; method in brief: as §3
Histamine H3 receptor [13] = target: T4, Histamine H3 receptor; assay: Displacement of [3H]N-alpah-methylhistamine from human histamine H3 receptor expressed in Sf9 cells; method in brief: as §3
Histamine H4 receptor [14] = target: T3, Histamine H4 receptor; assay: Agonist activity at human histamine H4 receptor expressed in Sf9 cell membrane coexpressing RGS19 protein by steady-state GTPase assay; assay type: functional; method in brief: as §2
Histamine H2 receptor [15] = target: T1, Histamine H2 receptor; assay: Agonist activity at human histamine H2 receptor expressed in Sf9 cells coexpressing GsalphaS protein at 1 mM by steady-state GTPase assay; assay type: functional
Histamine H1 receptor [16] = target: T2, Histamine H1 receptor; assay: Agonist activity at human histamine H1 receptor expressed in Sf9 cells coexpressing RGS4 by steady-state GTPase assay; assay type: functional

T1 sequence (P25021 whole entry, the tested form may be a part): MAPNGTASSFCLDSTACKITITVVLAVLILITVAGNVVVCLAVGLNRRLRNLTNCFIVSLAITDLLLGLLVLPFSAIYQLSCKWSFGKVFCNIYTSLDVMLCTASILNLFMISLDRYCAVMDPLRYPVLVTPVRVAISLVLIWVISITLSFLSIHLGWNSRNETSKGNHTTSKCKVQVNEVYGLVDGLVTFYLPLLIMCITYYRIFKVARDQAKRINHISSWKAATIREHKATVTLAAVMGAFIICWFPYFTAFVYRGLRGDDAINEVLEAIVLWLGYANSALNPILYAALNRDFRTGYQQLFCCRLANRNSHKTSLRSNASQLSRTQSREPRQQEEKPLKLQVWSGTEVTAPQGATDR

With `N#C/N=C(\N)NCCCCc1c[nH]cn1` the pKb (Histamine H2 receptor [1]) was less than 5.

Compound `NC(=O)/N=C(/NCCCc1ccccc1)NCCc1c[nH]cn1` has a pKb (Histamine H1 receptor [2]) of less than 5, a pKb (Histamine H4 receptor [3]) of 5.89 and a pKb (Histamine H3 receptor [4]) of 8.42. For the same compound, the EC50 (Histamine H2 receptor [5]) was 2 µM.

Work on `N=C(NCCCc1c[nH]cn1)NS(=O)(=O)CCc1ccccc1` yielded a pKb (Histamine H4 receptor [3]) of 5.85, a pKb (Histamine H3 receptor [4]) of 6.57 and an EC50 (Histamine H2 receptor [5]) of 12 µM.

`N#C/N=C(\NCCCCc1ccccc1)NCCCc1c[nH]cn1` gave a pKb (Histamine H4 receptor [3]) of 5.22, a pKb (Histamine H2 receptor [1]) of 5.03 and an EC50 (Histamine H2 receptor [5]) of 8.91 µM.

With `N#C/N=C(/NCCCCc1c[nH]cn1)NCCc1ccccc1` the pKb (Histamine H2 receptor [1]) was 5, the pKb (Histamine H3 receptor [4]) was 5.82 and the EC50 (Histamine H4 receptor [6]) was 1.1 µM.

For `N#C/N=C(/NCCCc1c[nH]cn1)NCCC(c1ccccc1)c1ccccc1`, the pKb (Histamine H4 receptor [3]) was less than 5 and the pKb (Histamine H2 receptor [1]) was less than 5.

Work on `NC(=O)NC(=NCCCc1cnc[nH]1)NCCCc1ccccc1` yielded an EC50 (Histamine H2 receptor [5]) of 0.646 µM.

Work on `N#C/N=C(/NCCCCc1c[nH]cn1)NCCSc1ccccc1` yielded a Selectivity ratio (Homo sapiens [7]) of 450, a pKb (Histamine H1 receptor [2]) of less than 5 and a Ki (Histamine H1 receptor [8]) of 25.7 µM. The pKb (Histamine H2 receptor [1]) was less than 5, the pKb (Histamine H3 receptor [4]) was 6 and the Ki (Histamine H2 receptor [9]) was 4.07 µM. For the same compound, the Selectivity ratio (Homo sapiens [10]) was 30, the Selectivity ratio (Homo sapiens [11]) was 70 and the Ki (Histamine H4 receptor [12]) was 0.0575 µM. The EC50 (Histamine H4 receptor [6]) was 0.0339 µM, the Ki (Histamine H3 receptor [13]) was 0.525 µM and the Activity (Histamine H4 receptor [14]) was greater than 10 nM.

In the case of `N#C/N=C(\NCCc1ccccc1)NCCc1c[nH]cn1`, the pKb (Histamine H4 receptor [3]) is reported as 5.18 and the Activity (Histamine H2 receptor [15]) is reported as “inactive”.

`N#C/N=C(/NCCCC1CCCCC1)NCCc1c[nH]cn1` was tested, and the pKb (Histamine H4 receptor [3]) was 5.57.

In the case of `NC(=O)NC(=NCCCc1cnc[nH]1)NCCCCc1ccccc1`, the EC50 (Histamine H2 receptor [5]) is reported as 0.38 µM.

In the case of `N#C/N=C(/NCCCCc1c[nH]cn1)NCCC(c1ccccc1)c1ccccc1`, the pKb (Histamine H4 receptor [3]) is reported as 5.6 and the pKb (Histamine H2 receptor [1]) is reported as 5.

For `Cc1nc[nH]c1CCN` [4-METHYLHISTAMINE], the EC50 (Histamine H1 receptor [16]) was 15.8 µM, the Activity (Histamine H2 receptor [15]) was “inactive” and the EC50 (Histamine H2 receptor [5]) was 2.88 µM. The EC50 (Histamine H4 receptor [6]) was 0.0708 µM.

`NC(=O)/N=C(/NCCCc1ccccc1)NCCCc1c[nH]cn1` was tested, and the pKb (Histamine H1 receptor [2]) was less than 5, the pKb (Histamine H4 receptor [3]) was 6.77 and the pKb (Histamine H3 receptor [4]) was 6.23.

Work on `NC(=O)N=C(NCCCCc1c[nH]cn1)NCCCc1ccccc1` yielded an EC50 (Histamine H2 receptor [5]) of 0.437 µM.

In the case of `CCN/C(=N\C#N)NCCCCc1c[nH]cn1`, the pKb (Histamine H1 receptor [2]) is reported as less than 5, the pKb (Histamine H2 receptor [1]) is reported as less than 5 and the pKb (Histamine H3 receptor [4]) is reported as 5.54. For the same compound, the EC50 (Histamine H4 receptor [6]) was 0.708 µM.

`N#C/N=C(\NCCCCCc1c[nH]cn1)NCCSc1ccccc1` was tested, and the pKb (Histamine H4 receptor [3]) was 6.85, the pKb (Histamine H2 receptor [1]) was 5.21 and the pKb (Histamine H3 receptor [4]) was 6.74.

For `CCN/C(=N/C#N)NCCCCCc1c[nH]cn1`, the pKb (Histamine H4 receptor [3]) was 6.47, the pKb (Histamine H2 receptor [1]) was 5.37 and the pKb (Histamine H3 receptor [4]) was 6.92.

With `N#CNC(=NCCCCc1cnc[nH]1)NCCCc1ccccc1` the EC50 (Histamine H4 receptor [6]) was 0.151 µM.

`CN/C(=N\C#N)NCCCCCc1c[nH]cn1` gave a pKb (Histamine H4 receptor [3]) of 6.54, a pKb (Histamine H2 receptor [1]) of 5.66 and a pKb (Histamine H3 receptor [4]) of 6.38.

Work on `CC(C)CN/C(=N\C#N)NCCCCc1c[nH]cn1` yielded a pKb (Histamine H1 receptor [2]) of less than 5, a pKb (Histamine H2 receptor [1]) of less than 5 and a pKb (Histamine H3 receptor [4]) of 5.47. The EC50 (Histamine H4 receptor [6]) was 0.12 µM.

`N#CNC(=NCCCCc1cnc[nH]1)NCCCc1ccncc1` was tested, and the EC50 (Histamine H4 receptor [6]) was 2.57 µM.

For `N#C/N=C(/NCCCc1c[nH]cn1)NCCc1c[nH]c2ccccc12`, the pKb (Histamine H4 receptor [3]) was 5.37, the pKb (Histamine H2 receptor [1]) was less than 5 and the Activity (Histamine H2 receptor [15]) was “inactive”.

Work on `CC(C)N/C(=N/C#N)NCCCCCc1c[nH]cn1` yielded a pKb (Histamine H4 receptor [3]) of 6.25, a pKb (Histamine H2 receptor [1]) of 5.57 and a pKb (Histamine H3 receptor [4]) of 6.47.

With `Cc1[nH]cnc1CSCCN/C(=N\C#N)NCCCc1ccccc1` the pKb (Histamine H4 receptor [3]) was less than 5 and the pKb (Histamine H2 receptor [1]) was 5.74.

`N#C/N=C(/NCCCc1c[nH]cn1)NCCSc1ccccc1` gave a pKb (Histamine H2 receptor [1]) of less than 5, an EC50 (Histamine H2 receptor [5]) of 7.24 µM and an EC50 (Histamine H4 receptor [6]) of 1.29 µM.

`CC(CCNC(=NCCCCc1cnc[nH]1)NC#N)c1ccccc1` (centres undefined) showed an EC50 (Histamine H4 receptor [6]) of 0.141 µM.

Source: ChEMBL document CHEMBL1154326 (J Med Chem, 2009)
